Compound activity from PubChem.
KCNK9 inh – KCNK9 potassium channel inhibitors, primary screen, HEK293 cells, thallium flux | B-score at 10 µM | AID 488922, 2010 | FluxOR thallium flux fluorescence; active compounds read low | 1.2% of 310,000 active | Potassium channel subfamily K member 9 (Homo sapiens), Q9NPC2;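 active means ratio B-score over 3 SD below the library mean, with starting fluorescence within 5 SD of its mean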;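 further: negative B-score means less thallium flux so channel inhibition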
hERG rescue – hERG rescue from dofetilide block, primary screen, cell-based, CHO-hERG, FluxOR thallium flux, dofetilide IC70; AID 1511, 2009; dofetilide IC70 present; 0.51% of 310,000 active; activation (rescue from dofetilide block), less the hit threshold, % at 10 µM;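 active means activation above the mean of controls blocked by dofetilide plus 5 SD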;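 further: thallium influx through hERG after potassium depolarization seen as dye fluorescence rise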
KCNQ1 inh – inhibitors of human KCNQ1 channel, primary screen, cell-based, thallium flux, high-throughput; Potassium voltage-gated channel subfamily KQT member 1 (Homo sapiens), P51787; CHO-K1 KCNQ1, FluxOR thallium flux fluorescence; active compounds read high; B-score at 10 µM; 1.3% of 310,000 active;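 active means compounds whose thallium flux B-score, printed positive for inhibition, exceeds three library SD while starting fluorescence stays within three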;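 further: channel opened by potassium depolarization with thallium stimulus after 20 min compound exposure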
KCNK3 block – human KCNK3 channel inhibitors, primary screen, CHO cells, FluxOR thallium flux, B-score; Potassium channel subfamily K member 3 (Homo sapiens), O14649; FluxOR fluorescence; active compounds read low; B-score at 10 µM; 0.84% of 340,000 active; AID 602410, 2012;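 active means B-score under library mean minus 4 SD, starting fluorescence ratio at most library mean plus 5 SD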;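 further: more negative B-score means stronger inhibition of thallium flux through KCNK3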
Target sequence (O14649 whole entry, looked up): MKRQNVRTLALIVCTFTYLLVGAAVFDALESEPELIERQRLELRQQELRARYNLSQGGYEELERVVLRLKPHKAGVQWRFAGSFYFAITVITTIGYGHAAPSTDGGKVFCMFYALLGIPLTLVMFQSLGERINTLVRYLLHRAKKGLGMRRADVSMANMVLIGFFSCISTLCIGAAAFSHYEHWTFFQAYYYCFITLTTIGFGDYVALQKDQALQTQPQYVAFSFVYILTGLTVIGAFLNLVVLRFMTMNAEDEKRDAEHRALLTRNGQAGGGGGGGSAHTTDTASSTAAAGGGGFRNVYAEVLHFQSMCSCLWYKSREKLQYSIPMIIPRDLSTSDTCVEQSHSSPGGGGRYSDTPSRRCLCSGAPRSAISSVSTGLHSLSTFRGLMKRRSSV
Kir21 block – inhibitors of mouse Kir2.1 inward-rectifier potassium channel; Inward rectifier potassium channel 2 (Mus musculus), P35561; HEK293-Kir2.1, FluxOR thallium flux fluorescence; active compounds read low; B-score at 10 µM; 0.85% of 310,000 active; AID 1672, 2009;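 active means fluorescence ratio B-score at or below minus 3 SD of library scores, with starting-brightness B-score within 2 SD, cut at about -4.2 in these data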;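 further: channel flux triggered by added potassium and thallium sulfate stimulus; B-score of peak minus minimum fluorescence over baseline after thallium stimulus; more negative B-score means stronger Kir2.1 block with less thallium influx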
KCNQ1 act – potentiators or activators of KCNQ1 channel, primary screen, cell-based, thallium flux, high-throughput; B-score at 10 µM; Potassium voltage-gated channel subfamily KQT member 1 (Homo sapiens), P51787; 0.35% of 310,000 active; CHO-K1 KCNQ1, thallium flux FluxOR fluorescence; active compounds read high;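 active means fluorescence ratio B-score, a plate-corrected score, at least three library SD, with initial intensity B-score within 5 SD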
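Medium – assay buffer, equal DMSO in all wells · Material – CHO-K1 cell line with stable KCNQ1 potassium channel expression · Signal – kinetic FluxOR thallium fluorescence, 10-s 1-Hz baseline, 110-s post-stimulus read · Compound – single concentration per compound, DMSO matched to controls · Schedule – 37 °C overnight plating, 90-min dark dye load, 20-min compound pretreatment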
KCNK9 inh conf – KCNK9 potassium channel inhibitors, confirmation, HEK293 cells, thallium flux, duplicate. 43% of 4,900 active. inhibition, % at 10 µM. shares compounds with KCNK9 inh. AID 492992, 2010. FluxOR thallium flux fluorescence;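 active means thallium signal inhibited by more than 5 SD of the compound-free buffer control wells, on both duplicate plates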;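 further: 0% = assay buffer control wells without compound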
Kir2-1 spec – mouse Kir2.1 channel inhibition, confirmation, selectivity assay for KCNK9 modulator project, cell-based, HEK293, thallium flux. shares compounds with KCNK9 inh. Kir2.1 cells, FluxOR thallium flux fluorescence. inhibition, % at 10 µM. 4% of 4,900 active. AID 492993, 2010;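 active means thallium signal drop more than 5 SD beyond the mean of the no-compound control wells, seen in both duplicate plates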;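 further: signal is fluorescence rise after thallium addition divided by baseline fluorescence; plate controls were assay buffer only for no effect and full block by chlorpromazine control for full effect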
KCNK9 uninduced – thallium flux in non-induced HEK293 cells, confirmation, counter-screen for KCNK9 inhibitor project, cell-based, second counter screen, non-induced KCNK9-HEK293; shares compounds with KCNK9 inh; FluxOR thallium flux; inhibition, % at 10 µM; 40% of 4,900 active;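 active means thallium signal drop beyond 5 SD of the untreated control mean, on both duplicate plates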;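 further: plate controls were buffer only IC0 wells for no effect and SID17386958 at its maximal inhibitory level for full effect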
KCNK3 inh conf – retest of human KCNK3 channel inhibitors, confirmation, CHO cells, FluxOR thallium flux, triplicate; 99% of 2,400 active; AID 651638, 2012; ratio percent of control, % at 10 µM; FluxOR fluorescence; 0% buffer, 100% carvedilol maximal block; shares compounds with KCNK3 block;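 active means ratio percent of control, averaged over triplicates, above buffer control mean plus 5 SD, cut at about 64% in these data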;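 further: ratio is the fluorescence rise from min to max over baseline after thallium stimulus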
KCNK3 noninduced – thallium flux inhibition in non-induced cells, primary screen, counter-screen for KCNK3 inhibitor project, cell-based, non-induced KCNK3 line, FluxOR thallium, triplicate. shares compounds with KCNK3 block. non-induced KCNK3 parental cells; active compounds read low. thallium flux ratio (lower = more inhibition) at 10 µM. 40% of 2,400 active;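 active means thallium flux ratio, averaged over three wells, more than 5 SD below the buffer control mean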;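 further: host cells are CHO cells without KCNK3 induction; ratio is peak minus trough fluorescence over baseline then normalized to buffer controls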
An asterisk follows results filed as active; i = inactive; nt = no result shown. An excerpt weighted towards active compounds, which were near 3.7% of everything screened.

SMILES	KCNK9 inh	hERG rescue	KCNQ1 inh	KCNK3 block	Kir21 block	KCNQ1 act	KCNK9 inh conf	Kir2-1 spec	KCNK9 uninduced	KCNK3 inh conf	KCNK3 noninduced
COc1ccc(C(=O)C[n+]2cccc(C)c2C)cc1[N+](=O)[O-]	i	-14	i	i	1.2	i	nt	nt	nt	nt	nt
CC1(C)C=Cc2c(ccc3c2OC[C@H](c2ccc(O)cc2O)C3)O1	nt	nt	nt	i	nt	nt	nt	nt	nt	nt	nt
C=CC[n+]1c(/C=C2\C=Cc3cc(C)ccc3N2CC)ccc2ccccc21	-13*	-33	16*	-16*	-6.5*	i	78%*	88%*	63%*	146*	0.11*
Cc1ccccc1N(CC(=O)NCc1ccc2c(c1)OCO2)C(=O)C1CSC(=O)C1 (stereo not drawn)	i	-6	i	i	-0.46	i	nt	nt	nt	nt	nt
c1ccc(COC2COC3C(OCc4ccccc4)COC23)cc1 (stereo not drawn)	nt	nt	nt	i	nt	nt	nt	nt	nt	nt	nt
COc1ccc(NCC(=O)N/N=C/C2CCCCC2)cc1	i	-10	i	i	0.98	i	nt	nt	nt	nt	nt
CCc1ccc(NC(=O)c2sccc2-n2cccc2)cc1	-8.6*	-15	i	-12*	0.08	i	59%*	i	40%*	100*	0.15*
CN1CCC(=NNC(=O)CN(c2ccc([N+](=O)[O-])cc2)S(=O)(=O)c2ccccc2)CC1	i	-12	i	i	-1.8	i	nt	nt	nt	nt	nt
CC(C)(C)c1ccc(/C=C/C(=O)N2CCc3ccccc3C2)cc1	i	-4	13*	-11*	0.07	i	i	i	26%*	124*	0.15*
O=C(CN1CCN(c2ccccc2)CC1)Nc1ccc2c(c1)CCC2	i	-10	i	i	0.76	i	i	i	i	nt	nt
CCC(C)NC(=O)C1CCN(S(=O)(=O)c2ccc(-n3cnnn3)cc2)CC1 (stereo not drawn)	i	-1	i	i	-0.05	i	nt	nt	nt	nt	nt
COc1ccccc1NC(=O)CC(c1ccc(F)cc1)c1ccco1 (stereo not drawn)	-10*	-10	i	i	-0.25	i	36%*	i	30%*	121*	0.15*
C=CCOc1ccc(CN(C)CC(=O)Nc2ccccc2[N+](=O)[O-])cc1	i	-16	i	-9.5*	-0.23	i	i	i	i	99*	0.16*
O=C(COC(=O)C1CCN(c2ccc(C(F)(F)F)cn2)CC1)c1ccccc1	i	-7	i	i	0.77	i	i	i	i	nt	nt
COc1ccc(NC(=O)c2oc3ccccc3c2NC(=O)c2ccc3c(c2)OCO3)cc1	-11*	-20	i	-9*	-0.34	i	58%*	i	i	88*	i
CCCOC(=O)c1ccc(NC(=O)c2ccccc2[N+](=O)[O-])cc1	-8.2*	-5	i	-8.8*	1.2	i	48%*	i	i	105*	i
O=S(=O)(NC1CCCCC1N1CCN(c2cccc(Cl)c2)CC1)c1ccccc1 (stereo not drawn)	-13*	-9	i	-10*	1.6	i	57%*	i	42%*	107*	i
Cc1ccc(CSc2nc3ccccc3c(=O)n2Cc2ccco2)cc1	-18*	-9	i	-8.9*	0.01	i	80%*	i	45%*	115*	0.16*
Cc1[nH]n(-c2ccccc2)c(=O)c1N=Nc1ccc2c(c1)OCO2	i	-11	i	i	1.4	i	nt	nt	nt	nt	nt
O=[N+]([O-])c1cccc(C2CC(c3ccccc3)=NN2c2ccccc2)c1 (stereo not drawn)	-10*	-5	i	i	1.5	i	56%*	i	28%*	94*	i
Cn1ncc(C#N)c1/N=C/N(Cc1ccccc1)Cc1ccccc1	-15*	-11	i	-8.9*	0.37	i	36%*	i	29%*	114*	0.16*
N#Cc1ccc(-c2ccco2)nc1SCC(=O)c1ccc(Cl)cc1	-8.3*	-17	i	-13*	-1.8	i	44%*	i	38%*	146*	0.14*
COc1ccc(OCC(=O)Nc2c3c(nn2-c2ccc(OC)cc2)CS(=O)(=O)C3)cc1	i	0	i	i	0.17	i	nt	nt	nt	nt	nt
CCOC(=O)c1c(CSC(=N)N)n(-c2ccc(C)cc2)c2cc(Br)c(OC(C)=O)cc12	-8.7*	-36	6*	-12*	-15*	i	i	i	i	129*	0.15*
COc1ccc(-c2nc(-c3ccc(O)cc3O)cs2)cc1OC	-13*	-31	i	-12*	-1.2	i	50%*	i	i	124*	i
CCCCCCCCCC[n+]1cccc2c3ccccc3ccc21	-15*	-19	i	i	-9.1*	i	73%*	i	36%*	72*	i
